The text below walks through data of ChEMBL document CHEMBL3085673, “The design of a novel series of muscarinic receptor antagonists leading to AZD8683, a potential inhaled treatment for COPD” (Bioorg Med Chem Lett, 2013).

Data set [1] can be described thus: Plasma protein binding in human. It is filed as ADME, cell-free. The note with it: for fraction unbound: read-out: PPB (converted).
Data set [2] concerns the target Muscarinic acetylcholine receptor M3 (Homo sapiens, UniProt P20309). Description: Displacement of [3H]NMS from recombinant human M3 receptor expressed in CHO-K1 cells after 16 hrs by SPA method. It is filed as cell-based. In outline: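 Nonspecific binding defined with atropine 1 µM; eight total-binding replicates per plate. Incubated at room temperature at least 16 h to equilibrium before counting; n ≥ 2.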

A short description of data set [3]: Intrinsic clearance in human liver microsomes. It counts as ADME. The note with it: read-out: CLH.

Structures are written as SMILES.

Chain of Muscarinic acetylcholine receptor M3 (P20309 whole entry): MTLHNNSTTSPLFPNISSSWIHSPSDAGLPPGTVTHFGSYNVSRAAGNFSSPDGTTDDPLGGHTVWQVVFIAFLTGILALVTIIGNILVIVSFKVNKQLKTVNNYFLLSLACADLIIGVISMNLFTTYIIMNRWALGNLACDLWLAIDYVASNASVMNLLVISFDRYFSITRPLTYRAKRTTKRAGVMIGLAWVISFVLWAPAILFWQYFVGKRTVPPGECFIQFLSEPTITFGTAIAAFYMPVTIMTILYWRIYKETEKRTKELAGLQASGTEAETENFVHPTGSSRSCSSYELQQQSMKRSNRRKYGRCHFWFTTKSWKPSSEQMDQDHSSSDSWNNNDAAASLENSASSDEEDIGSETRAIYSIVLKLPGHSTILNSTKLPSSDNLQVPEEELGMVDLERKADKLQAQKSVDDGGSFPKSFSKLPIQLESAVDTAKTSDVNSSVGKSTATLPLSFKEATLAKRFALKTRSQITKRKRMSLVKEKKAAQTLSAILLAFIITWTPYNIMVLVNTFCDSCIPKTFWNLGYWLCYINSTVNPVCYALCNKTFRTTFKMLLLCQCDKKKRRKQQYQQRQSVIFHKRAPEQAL

With `C[N+]1(C)CCC(OC(=O)C2(c3ccccc3)CCCCCC2)CC1`, in data set [1], the fraction unbound is 0.27. The IC50 in data set [2] was 0.251 nM. For the same compound, the microsomal CLint in data set [3] came to 20 µL/min/mg.
Turning to `O=C(C[N+]12CCC(CC1)[C@@H](OC(=O)C1(C3=CC=CC3)CCCCCC1)C2)Nc1cncnc1`, in data set [2], the IC50 is 0.631 nM. Also, the microsomal CLint in data set [3] is 32 µL/min/mg.
As to `Cc1ccc(CCC[N+]23CCC(CC2)[C@@H](OC(=O)C2(C4=CC=CC4)CCCCCC2)C3)c(C)n1`, the fraction unbound in data set [1] was 0.04. Further, the IC50 in data set [2] was 1 nM. For the same compound, in data set [3], the microsomal CLint turned out to be 50 µL/min/mg.
For the compound `Cc1cnc(NC(=O)C[N+]23CCC(CC2)[C@@H](OC(=O)C2(C4=CC=CC4)CCCCCC2)C3)cn1`, the fraction unbound in data set [1] is 0.04. The IC50 in data set [2] is 0.794 nM. Moreover, in data set [3], the microsomal CLint was determined as 27 µL/min/mg.
In the case of `O=C(C[N+]12CCC(CC1)[C@@H](OC(=O)C1(C3=CC=CC3)CCCCCC1)C2)Nc1ccncn1`, in data set [1], the fraction unbound was 0.11. The IC50 in data set [2] is 0.158 nM.
Consider `O=C(C[N+]12CCC(CC1)[C@H](OC(=O)C1(C3=CC=CC3)CCCCCC1)C2)Nc1ccccn1`, for which the IC50 in data set [2] is 31.6 nM.
For `O=C(C[N+]12CCC(CC1)[C@@H](OC(=O)C1(C3=CC=CC3)CCCCCC1)C2)Nc1cccnc1`, the fraction unbound in data set [1] was 0.04. Moreover, in data set [2], the IC50 is 0.2 nM. In addition, in data set [3], the microsomal CLint was 40 µL/min/mg.
As to `CC(C)(C)c1cc(NC(=O)C[N+]23CCC(CC2)[C@@H](OC(=O)C2(C4=CC=CC4)CCCCCC2)C3)no1`, the half-inhibitory concentration (IC50) in data set [2] was 10 nM.
For `O=C(C[N+]12CCC(CC1)[C@@H](OC(=O)C1(C3=CC=CC3)CCCCCC1)C2)Nc1nncs1`, the fraction unbound in data set [1] is 0.06. For the same compound, the IC50 in data set [2] is 7.94 nM. In addition, the microsomal CLint in data set [3] is 39 µL/min/mg.
For `Cc1ccc(NC(=O)C[N+]23CCC(CC2)[C@@H](OC(=O)C2(C4=CC=CC4)CCCCCC2)C3)cn1`, the IC50 in data set [2] was 0.794 nM.
`O=C(C[N+]12CCC(CC1)[C@@H](OC(=O)C1(C3=CC=CC3)CCCCCC1)C2)NCCCNC(=O)c1ccccn1`: in data set [1], the fraction unbound was 0.026. The 50% inhibitory concentration (IC50) in data set [2] is 6.31 nM. The microsomal CLint in data set [3] came out at 101 µL/min/mg.
Consider `O=C(C[N+]12CCC(CC1)[C@@H](OC(=O)C1(C3=CC=CC3)CCCCCC1)C2)Nc1ccc(C(F)(F)F)nc1`, for which the IC50 in data set [2] was 0.251 nM. The microsomal CLint in data set [3] is 5 µL/min/mg.
With `COc1cccc(C[N+]23CCC(CC2)[C@@H](OC(=O)C2(C4=CC=CC4)CCCCCC2)C3)c1`, the IC50 in data set [2] was 3.16 nM.
Turning to `Cc1ccc(NC(=O)C[N+]23CCC(CC2)[C@@H](OC(=O)C2(C4=CC=CC4)CCCCCC2)C3)nn1`, in data set [1], the fraction unbound is 0.1. Moreover, the IC50 in data set [2] is 0.794 nM. In data set [3], the microsomal CLint amounted to 16 µL/min/mg.
Take `Cc1nccc(NC(=O)C[N+]23CCC(CC2)[C@@H](OC(=O)C2(C4=CC=CC4)CCCCCC2)C3)n1`: the IC50 in data set [2] is 0.398 nM.
`O=C(C[N+]12CCC(CC1)[C@@H](OC(=O)C1(C3=CC=CC3)CCCCCC1)C2)Nc1ccc(C(F)(F)F)nn1`: the IC50 in data set [2] is 2.51 nM.
With `N#Cc1ccc(CC[N+]23CCC(CC2)[C@@H](OC(=O)C2(C4=CC=CC4)CCCCCC2)C3)cc1`, in data set [2], the IC50 is 3.16 nM. In addition, the microsomal CLint in data set [3] amounted to 49 µL/min/mg.
Take `Cc1ccnc(NC(=O)C[N+]23CCC(CC2)[C@@H](OC(=O)C2(C4=CC=CC4)CCCCCC2)C3)c1`: the fraction unbound in data set [1] was 0.018. In addition, the IC50 in data set [2] is 0.794 nM. For the same compound, in data set [3], the microsomal CLint is 30 µL/min/mg.
`O=C(C[N+]12CCC(CC1)[C@@H](OC(=O)C1(C3=CC=CC3)CCCCCC1)C2)Nc1ccc(F)cn1`: the fraction unbound in data set [1] was 0.024. The IC50 in data set [2] was 0.631 nM.
In the case of `Cc1ccc(NC(=O)C[N+]23CCC(CC2)[C@@H](OC(=O)C2(C4=CC=CC4)CCCCCC2)C3)nc1`, in data set [1], the fraction unbound is 0.019. Further, the IC50 in data set [2] was 0.501 nM. In addition, in data set [3], the microsomal CLint came to 51 µL/min/mg.
As for `O=C(C[N+]12CCC(CC1)[C@@H](OC(=O)C1(C3=CC=CC3)CCCCCC1)C2)Nc1ncns1`, the IC50 in data set [2] was 0.398 nM. In addition, the microsomal CLint in data set [3] amounted to 25 µL/min/mg.
For `Cc1cc(NC(=O)C[N+]23CCC(CC2)[C@@H](OC(=O)C2(C4=CC=CC4)CCCCCC2)C3)ncn1`, the fraction unbound in data set [1] is 0.2. For the same compound, the IC50 in data set [2] was 1 nM. In addition, the microsomal CLint in data set [3] came to 26 µL/min/mg.
For `C[N+]12CCC(CC1)[C@@H](OC(=O)C1(C3=CC=CC3)CCCCCC1)C2`, the fraction unbound in data set [1] is 0.27. Also, in data set [2], the IC50 is 2.51 nM. In addition, the microsomal CLint in data set [3] turned out to be 34 µL/min/mg.
For `O=C(C[N+]12CCC(CC1)[C@@H](OC(=O)C1(C3=CC=CC3)CCCCCC1)C2)Nc1ncco1`, the fraction unbound in data set [1] was 0.15. Besides, the IC50 in data set [2] is 12.6 nM. Further, the microsomal CLint in data set [3] is 66 µL/min/mg.
Take `Cc1cncc(NC(=O)C[N+]23CCC(CC2)[C@@H](OC(=O)C2(C4=CC=CC4)CCCCCC2)C3)n1`: the IC50 in data set [2] is 0.631 nM. Besides, the microsomal CLint in data set [3] came to 27 µL/min/mg.
With `O=C(C[N+]12CCC(CC1)[C@@H](OC(=O)C1(C3=CC=CC3)CCCCCC1)C2)NCCNC(=O)c1cnccn1`, in data set [2], the IC50 was 3.16 nM. In addition, in data set [3], the microsomal CLint is 74 µL/min/mg.
Turning to `O=C(C[N+]12CCC(CC1)[C@@H](OC(=O)C1(C3=CC=CC3)CCCCCC1)C2)Nc1ccccc1`, in data set [1], the fraction unbound was 0.006. Further, the IC50 in data set [2] was 0.251 nM. Besides, the microsomal CLint in data set [3] came to 27 µL/min/mg.
Consider `O=C(O[C@H]1C[N+]2(Cc3ccccc3)CCC1CC2)C1(C2=CC=CC2)CCCCCC1`, for which the IC50 in data set [2] is 39.8 nM. Further, the microsomal CLint in data set [3] was 68 µL/min/mg.
Consider `O=C(O[C@H]1C[N+]2(CCCOc3ccccc3)CCC1CC2)C(O)(c1cccs1)c1cccs1.[Br-]` [ACLIDINIUM BROMIDE], for which the PPB result in data set [1] is “ND(Unstable)”. Also, the microsomal CLint in data set [3] is over 145 µL/min/mg.
For the compound `Cn1ccc(CCC[N+]23CCC(CC2)[C@@H](OC(=O)C2(C4=CC=CC4)CCCCCC2)C3)n1`, in data set [1], the fraction unbound is 0.06. Also, in data set [2], the IC50 is 0.501 nM. Further, the microsomal CLint in data set [3] was found to be 63 µL/min/mg.
Turning to `O=C(C[N+]12CCC(CC1)[C@@H](OC(=O)C1(C3=CC=CC3)CCCCCC1)C2)Nc1ccncc1`, in data set [1], the fraction unbound was 0.05. Besides, in data set [2], the IC50 was 2.51 nM. Further, the microsomal CLint in data set [3] turned out to be 39 µL/min/mg.
`O=C(C[N+]12CCC(CC1)[C@@H](OC(=O)C1(C3=CC=CC3)CCCCCC1)C2)N1CCOCC1`: the IC50 in data set [2] is 100 nM. Further, the microsomal CLint in data set [3] was 15 µL/min/mg.
As to `O=C(C[N+]12CCC(CC1)[C@@H](OC(=O)C1(C3=CC=CC3)CCCCCC1)C2)Nc1cccc(C(F)(F)F)n1`, the fraction unbound in data set [1] is 0.004. Also, the IC50 in data set [2] is 2.51 nM.
Take `O=C(O[C@H]1C[N+]2(Cc3ccn(-c4ccccc4)n3)CCC1CC2)C1(C2=CC=CC2)CCCCCC1`: the IC50 in data set [2] was 0.398 nM. Moreover, the microsomal CLint in data set [3] was determined as 103 µL/min/mg.
Regarding `O=C(C[N+]12CCC(CC1)[C@@H](OC(=O)C1(C3=CC=CC3)CCCCCC1)C2)Nc1ncccc1F`, in data set [1], the fraction unbound is 0.06. The IC50 in data set [2] is 0.251 nM. For the same compound, in data set [3], the microsomal CLint was 49 µL/min/mg.
For the compound `O=C(O[C@H]1C[N+]2(Cc3ccc(F)c(F)c3)CCC1CC2)C1(C2=CC=CC2)CCCCCC1`, the IC50 in data set [2] is 39.8 nM. In data set [3], the microsomal CLint turned out to be 55 µL/min/mg.
With `O=C(C[N+]12CCC(CC1)[C@@H](OC(=O)C1(C3=CC=CC3)CCCCCC1)C2)Nc1cc[nH]n1`, the fraction unbound in data set [1] was 0.05. The IC50 in data set [2] is 0.1 nM. Further, the microsomal CLint in data set [3] was found to be 37 µL/min/mg.
`O=C(O[C@H]1C[N+]2(Cc3csc(-c4ccccc4)n3)CCC1CC2)C1(C2=CC=CC2)CCCCCC1`: the IC50 in data set [2] is 25.1 nM. In addition, the microsomal CLint in data set [3] is 133 µL/min/mg.
